Rows were chosen to be rich in hits. Some 4.2% of all compounds tested hit in one or more screens of this group.
GalR3 antagonist: GalR3 antagonists in HEK293 cells, primary screen, cell-based, fluorescence readout. HEK293 GalR3-CNG cAMP membrane potential fluorescence; galR3 body fused to GalR1 C-terminus. inhibition, % at 3 µM. actives 0.44% (n = 360,000). AID 651719, 2012;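 active = inhibition above the screen-wide average plus 3 SD, cut at about 13% in these data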;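 also: forskolin and galanin both at EC90 stimulate the cells; cAMP rise reported by CNG channel membrane potential dye signal; 0% = forskolin plus galanin with DMSO and 100% = forskolin alone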
Target sequence (O60755 1-299 limits assumed): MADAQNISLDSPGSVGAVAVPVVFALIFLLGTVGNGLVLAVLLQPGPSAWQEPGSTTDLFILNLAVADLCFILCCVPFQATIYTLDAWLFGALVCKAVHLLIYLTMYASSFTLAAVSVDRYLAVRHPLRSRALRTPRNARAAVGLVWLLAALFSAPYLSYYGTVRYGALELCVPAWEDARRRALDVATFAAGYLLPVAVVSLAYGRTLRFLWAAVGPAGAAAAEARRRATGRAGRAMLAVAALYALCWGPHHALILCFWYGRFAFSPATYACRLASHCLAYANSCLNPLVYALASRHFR
OX1R antag-1: antagonists of human orexin 1 receptor (OX1R) | Orexin/Hypocretin receptor type 1 (Homo sapiens), O43613 | OX1R-expressing cells, FRET antagonist read-out | inhibition, % at 6.6 µM | actives 1.8% (n = 330,000); in the data active = inhibition mostly above about 38%, no sharp cut-off; inactive = mostly below about 40%;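 also: 0% = agonist challenge alone and 100% = reference antagonist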
Target sequence (O43613 whole entry, looked up): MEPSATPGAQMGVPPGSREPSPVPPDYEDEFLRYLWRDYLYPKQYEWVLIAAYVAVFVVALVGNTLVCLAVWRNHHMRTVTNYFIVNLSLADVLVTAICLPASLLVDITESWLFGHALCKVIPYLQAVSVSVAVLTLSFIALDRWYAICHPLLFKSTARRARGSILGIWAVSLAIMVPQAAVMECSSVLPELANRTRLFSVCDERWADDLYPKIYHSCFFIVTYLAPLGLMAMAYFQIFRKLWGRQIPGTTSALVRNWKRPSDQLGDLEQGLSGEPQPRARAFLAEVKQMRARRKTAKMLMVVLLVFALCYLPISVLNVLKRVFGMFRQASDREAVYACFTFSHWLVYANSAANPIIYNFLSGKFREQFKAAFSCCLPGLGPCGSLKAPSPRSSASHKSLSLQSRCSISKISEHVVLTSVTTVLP
TAAR1 agonist: human TAAR1 agonists, primary screen, Fluo-8 calcium fluorescence, CHO RD-HGA16 cells | Trace amine-associated receptor 1 (Homo sapiens), Q96RJ0 | vehicle wells 0%, saturating PEA agonist 100% | activation, % at 3 µM | actives 0.99% (n = 360,000);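 active = activation above the mean activation of all test compounds in the run plus 3 SD, cut at about 38% in these data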
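Test system: RD-HGA16 (CHO) cells co-expressing Gα16 and hTAAR1 | Doses: Single dose, 3 µM | Schedule: 17-24 h seeding, 75 min 37 °C dye, 30 min RT | Evaluation: % activation from peak over basal fluorescence ratio, DMSO-to-PEA scaled | Technique: Kinetic Fluo-8 calcium fluorescence | Benchmarks: Low control DMSO, high control PEA (EC100)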
TAAR1 antag: human TAAR1 antagonists, primary screen, Fluo-8 calcium fluorescence, CHO RD-HGA16 cells; actives 1.5% (n = 360,000); Trace amine-associated receptor 1 (Homo sapiens), Q96RJ0; inhibition, % at 3 µM; antagonist;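 active = inhibition above a per-plate cutoff, the mean inhibition of test compounds on that plate plus 3 SD, cut at about 49% in these data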;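 also: 0% = DMSO plus EC80 beta-PEA response and 100% = DMSO alone without agonist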
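test system = CHO RD-HGA16 cells bearing hTAAR1 | replication = singlicate | controls = DMSO-only wells and EC80 β-PEA-stimulated wells | reagent = EC80 β-phenethylamine stimulus | read-out basis = percent inhibition of PEA-evoked calcium signal, max/basal emission ratio | schedule = seeding 17-24 h prior, 75-min 37 °C, 30-min RT dye loading | signal = kinetic Fluo-8 calcium fluorescence measurement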
CHO parental Ca: ATP-evoked calcium signal inhibitors, parental CHO, primary screen, counter-screen for OX1R antagonist project, cell-based, fluorescence, Fluo-8 calcium dye; parental CHO-K1, ATP-induced calcium, Fluo-8 fluorescence; inhibition, % at 5.6 µM; actives 0.63% (n = 330,000); AID 463079, 2010;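 active = inhibition above that plate's mean sample inhibition plus 3 SD, cut at about 26% in these data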;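 also: 0% = ATP-challenged DMSO wells and 100% = DMSO wells without ATP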
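Assay system: untransfected parental CHO cell line. Also added: ATP agonist challenge. Dosing: one dose, 5.6 µM nominal. Measured by: Fluo-8 fluorescence. Read-out: % inhibition. Benchmarks: ATP wells versus no-ATP DMSO wells. Repeats: no replicates.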
OX1R antag-2: OX1R (HCRTR1) antagonists, primary screen, fluorescence, CHO/OX1R cells, Fluo-8 calcium, orexin A; inhibition, % at 5 µM; Orexin/Hypocretin receptor type 1 (Homo sapiens), O43613; actives 0.43% (n = 330,000); Fluo-8 calcium fluorescence;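 active = inhibition above its plate's threshold, mean inhibition of all tested compounds on the plate plus 3 SD, cut at about 37% in these data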;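 also: 0% = orexin A challenge wells and 100% = SB-334867-A antagonist wells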
TAAR1 ag confirm: human TAAR1 agonists, retest of hits, confirmation, Fluo-8 calcium fluorescence, CHO RD-HGA16 cells; scaled: DMSO 0%, maximal phenethylamine 100%; shares compounds with TAAR1 agonist; actives 82% (n = 2,400); AID 651783, 2012; activation, % at 3 µM;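 active = activation above a cutoff set at the run's mean compound activation plus 3 SD, cut at about 39% in these data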
Ga16 nonsel ag: nonselective calcium mobilization agonists, CHO-Ga16 cells, counter-screen for hTAAR1 agonist project, cell-based, fluorescence, CHO-Ga16 parental line; shares compounds with TAAR1 agonist; Fluo-8 calcium fluorescence; normalized to maximal ATP response, DMSO zero; activation, % at 3 µM; actives 50% (n = 2,400); AID 651787, 2012;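 active = activation above the run cutoff, the mean activation over all tested wells plus 3 SD, cut at about 12% in these data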;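 also: 0% = DMSO wells and 100% = maximal ATP response on the peak over basal ratio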
TAAR1 desens: TAAR1 desensitization by agonist hits, confirmation, counter-screen for TAAR1 agonist project, cell-based, fluorescence, tachyphylaxis; shares compounds with TAAR1 agonist; CHO RD-HGA16 hTAAR1, Fluo-8 calcium, beta-PEA response inhibition; inhibition, % at 3 µM; actives 46% (n = 2,400);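 active = inhibition above the run cutoff, the mean inhibition of all test compounds plus 3 SD, cut at about 49% in these data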;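 also: beta-PEA stimulus applied at its EC80; loss of beta-PEA calcium signal after compound pretreatment read as receptor desensitization; 0% = DMSO with beta-PEA at EC80 and 100% = DMSO alone without agonist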
Ga16 nonsel ant: inhibition of ATP-evoked calcium response in CHO-Ga16 cells, counter-screen for TAAR1 agonist project, cell-based, fluorescence. CHO-Ga16 ATP-induced calcium, Fluo-8 fluorescence. inhibition, % at 3 µM. actives 39% (n = 2,400). shares compounds with TAAR1 agonist. AID 651952, 2012;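 active = inhibition above the plate's mean compound inhibition plus 3 SD, computed per plate, cut at about 22% in these data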;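 also: 0% = EC80 ATP with DMSO and 100% = DMSO wells without ATP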
* marks the source's active call; other numbers are inactive results.

How did Cc1ccc(/C=N/NC(=O)c2nnn(-c3nonc3N)c2-c2cccs2)cc1 do in these assays?
GalR3 antagonist: -8.4; OX1R antag-1: 8.9; TAAR1 agonist: 131.1*; TAAR1 antag: 77.6*; CHO parental Ca: -28.1; OX1R antag-2: -64.1; TAAR1 ag confirm: 128.7*; Ga16 nonsel ag: 96.1*; TAAR1 desens: 79.0*; Ga16 nonsel ant: 42.5*

Results for CC(=O)c1ccc(OC2(C)CCN(Cc3csc4ccccc34)C2)cc1 (stereo not drawn) ?
GalR3 antagonist: -6.2; TAAR1 agonist: -2.0; TAAR1 antag: 1.4

Results for Cc1ccc(O)c(C(=O)CC(=O)c2cccc(F)c2)c1 ?
GalR3 antagonist: 2.8; OX1R antag-1: 24.7; TAAR1 agonist: 54.4*; TAAR1 antag: 27.5; CHO parental Ca: -0.6; OX1R antag-2: -18.9; TAAR1 ag confirm: 28.2; Ga16 nonsel ag: 19.1*; TAAR1 desens: 20.9; Ga16 nonsel ant: 22.1*

What do the screens show for `COCCCNC(=O)c1ccc2c(=O)n(Cc3ccccc3OC)c(=S)[nH]c2c1`?
GalR3 antagonist: -9.8; OX1R antag-1: -8.8; TAAR1 agonist: 6.7; TAAR1 antag: 6.6; CHO parental Ca: -15.3; OX1R antag-2: -4.1

What do the screens show for `CC1CC1C(=O)Nc1cc(C(F)(F)F)ccc1N1CCOCC1` (stereo not drawn)?
GalR3 antagonist: -4.4; OX1R antag-1: 16.2; TAAR1 agonist: 1.4; TAAR1 antag: -13.5; CHO parental Ca: -10.9; OX1R antag-2: -8.6

Results for Cc1ccc(N2C(=O)c3ccc(C(=O)N4CCN(Cc5ccccc5)CC4)cc3C2=O)cc1 ?
GalR3 antagonist: -8.3; OX1R antag-1: 13.3; TAAR1 agonist: 86.7*; TAAR1 antag: 80.7*; CHO parental Ca: 15.3; OX1R antag-2: 16.9; TAAR1 ag confirm: 93.9*; Ga16 nonsel ag: 49.2*; TAAR1 desens: 96.5*; Ga16 nonsel ant: 73.9*

What do the screens show for `Cc1ccc(C)n1NC(=O)c1ccccc1O`?
GalR3 antagonist: -3.9; OX1R antag-1: 2.2; TAAR1 agonist: 4.0; TAAR1 antag: -4.3; CHO parental Ca: 6.3; OX1R antag-2: -10.4

How did CCOC(=O)C(NC(=O)CC)(N1CCc2ccccc2C1)C(F)(F)F (stereo not drawn) do in these assays?
GalR3 antagonist: -4.4; OX1R antag-1: 6.4; TAAR1 agonist: 92.6*; TAAR1 antag: 95.6*; CHO parental Ca: -1.8; OX1R antag-2: -15.5; TAAR1 ag confirm: 111.0*; Ga16 nonsel ag: 1.5; TAAR1 desens: 97.9*; Ga16 nonsel ant: 9.8

What do the screens show for `O=C(O)C1C2C=CC(C2)C1C(=O)NCc1cccc(Cl)c1` (stereo not drawn)?
GalR3 antagonist: 10.8; OX1R antag-1: 6.6; TAAR1 agonist: 23.7; TAAR1 antag: -6.3; CHO parental Ca: -10.2; OX1R antag-2: -8.9

How did O=C(NCc1ccccc1)c1ccc2nc(-c3ccco3)c(-c3ccco3)nc2c1 do in these assays?
GalR3 antagonist: -6.6; OX1R antag-1: 13.5; TAAR1 agonist: 6.4; TAAR1 antag: 37.9; CHO parental Ca: -9.3; OX1R antag-2: -16.4

Results for Cc1ccc(S(=O)(=O)c2c(N)n(NC(=O)c3ccco3)c3nc4ccccc4nc23)cc1 ?
GalR3 antagonist: -2.3; OX1R antag-1: 5.8; TAAR1 agonist: 3.0; TAAR1 antag: 2.8; CHO parental Ca: -6.5; OX1R antag-2: -9.7

Results for COCCNc1nc(Nc2ccc(C)cc2C)c2sc(-c3ccccc3)cc2n1 ?
GalR3 antagonist: -8.1; TAAR1 agonist: -0.4; TAAR1 antag: -18.0

How did Cc1c(Cl)cccc1NC(=O)Cc1ccc([N+](=O)[O-])cc1 do in these assays?
GalR3 antagonist: -6.4; OX1R antag-1: 5.3; TAAR1 agonist: 56.2*; TAAR1 antag: 18.0; CHO parental Ca: -0.9; OX1R antag-2: -16.0; TAAR1 ag confirm: 31.1; Ga16 nonsel ag: 16.9*; TAAR1 desens: 15.2; Ga16 nonsel ant: 12.8

Results for COc1cc2c3c(c1)C1(C(=O)N3C(C)(C)C=C2C)C(C#N)=C(N)Oc2cc(O)ccc21 (stereo not drawn) ?
GalR3 antagonist: -1.0; OX1R antag-1: 7.2; TAAR1 agonist: 5.0; TAAR1 antag: 9.6; CHO parental Ca: -13.0; OX1R antag-2: -21.6

Results for CCOc1ccc(N=C2NC(=O)S/C2=C\c2ccc(Cl)cc2)cc1 ?
GalR3 antagonist: 1.3; OX1R antag-1: 15.9; TAAR1 agonist: 7.9; TAAR1 antag: 4.2; CHO parental Ca: -11.6; OX1R antag-2: -14.4

How did Cc1cccc(NC(=S)NC(=O)Cc2ccccc2)c1C do in these assays?
GalR3 antagonist: -9.7; TAAR1 agonist: 82.0*; TAAR1 antag: 65.0*; TAAR1 ag confirm: 77.3*; Ga16 nonsel ag: 54.5*; TAAR1 desens: 46.3; Ga16 nonsel ant: 31.8*

How did O=C(CN(c1ccc(Cl)c(Cl)c1)S(=O)(=O)c1ccccc1)N1CCc2ccccc2C1 do in these assays?
GalR3 antagonist: 0.8; OX1R antag-1: 73.7*; TAAR1 agonist: 57.5*; TAAR1 antag: 9.6; CHO parental Ca: -14.0; OX1R antag-2: 39.8; TAAR1 ag confirm: 75.5*; Ga16 nonsel ag: 4.6; TAAR1 desens: 32.0; Ga16 nonsel ant: 12.3

What do the screens show for `COc1cccc(-c2noc(CCC(=O)NCCc3ccccc3)n2)c1`?
GalR3 antagonist: -9.7; OX1R antag-1: 7.6; TAAR1 agonist: 47.2*; TAAR1 antag: -0.1; CHO parental Ca: -8.2; OX1R antag-2: -26.4; TAAR1 ag confirm: 66.6*; Ga16 nonsel ag: 1.9; TAAR1 desens: 23.4; Ga16 nonsel ant: 10.7

Bioassay records (PubChem BioAssay)
